Like-named read-outs stand apart in the source and are kept apart here.

We go through 2 compounds from article PMC7438818 (CPT: Pharmacometrics & Systems Pharmacology, 2020).

Data set [1] is classed as in vivo, human.
For data set [2], the system named is TNFα release. As to the kind of experiment: TNFα PK/PD model, lipopolysaccharide-stimulated whole blood ex vivo assay. The class given is in vivo, human. Particulars: for Sigmoidicity parameter γ: Imax-model of TNFα inhibition. The method in brief:
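Whole blood was drawn straight into LPS-containing tubes and incubated, then ex vivo TNFα was measured. With PK parameters fixed, one common sigmoid Imax model was fitted for both compounds, driven by a weighted sum of plasma and transduction-compartment concentrations. The weight was estimated from data. The driving concentration was total for the test compound and unbound for the reference steroid. Nonlinear mixed effects, FOCE.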

Data set [3] concerns TNFα release. As to the kind of experiment: Simulated dose-response and equipotent dose relationship from the PK/PD model. Particulars: for TNFα inhibition at the highest studied doses: dose-response curves. The class given is in vivo, human. In outline:
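The fitted PK/PD model was simulated to give dose-response curves, with response defined as average TNFα inhibition over 24 h after 5 consecutive daily oral doses. Confidence intervals came from repeated simulations using parameters sampled from the estimated covariance matrix. Equipotent doses were defined as those giving the same average inhibition. Their confidence intervals accounted simultaneously for the uncertainty of both dose-responses.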

In data set [4] the test system is release of the cytokines TNFα, interferon-γ, interleukin-6, interleukin-8, macrophage inflammatory protein-1α and -1β. The class given is in vivo, human. Particulars: total plasma concentrations; six pro-inflammatory cytokines. In outline:
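Static nonlinear mixed effects sigmoid Imax models related observed total plasma drug concentrations to ex vivo LPS-stimulated release of TNFα, IFN-γ, IL-6, IL-8, MIP-1α and MIP-1β. Data were pooled from the single and multiple ascending dose studies. Lognormal between-subject variability was used, with lognormal residual error (additive on log scale). Models were estimated by FOCE.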

The conditions of data set [5]: literature average of plasma protein binding parameters ref 24, 25, 26, 27; cited from earlier work.
The format of data set [6] is in vivo, human. The method in brief: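 Data pooled from single ascending dose (2–155 mg) and multiple ascending dose (10, 20, 40, 80, 125 mg) studies in healthy volunteers; prediabetic obese cohort and sub-LLOQ (5 nM) data excluded. Two-compartment model with first-order absorption and lag time on total plasma concentrations. Oral dose entered as a linear covariate on relative bioavailability and as a covariate on absorption rate. Lognormal interoccasion variability for days 1 and 5. Fitted by nonlinear mixed effects, FOCE.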
This is another data set of the same source.

For data set [7] the following is noted: ref data on file, AstraZeneca; cited from earlier work.
[8] abbreviates: unbound prednisolone, oral (apparent).
Setting [9] is: average over 24 hours following 5 consecutive daily doses.

By half-life is commonly meant the time needed for the level to fall by half in the phase considered. In the case of `C[C@]12C=CC(=O)C=C1CC[C@@H]1[C@@H]2[C@@H](O)C[C@@]2(C)[C@H]1CC[C@]2(O)C(=O)CO` [prednisolone], in data set [1] (human, plasma, oral), the half-life is 1.9 h. Also, in data set [1] (unbound prednisolone), the “Contribution of the first phase to AUC” value stood at 66%, the “Inter-compartment clearance Q” value worked out at 5.81 L/h, the “Mean transit time tm” value is 0.772 h and the “Peripheral volume of distribution Vp” value is recorded as 23.6 L. Further, in data set [1] (setting [8]), the “Central volume of distribution Vc” value was 352 L and the “Clearance CL” value is 110 L/h. The “No. of transit compartments n” value in data set [1] (unbound prednisolone, transit compartment absorption) worked out at 8.11. Further, in data set [2], the “Sigmoidicity parameter γ” value was found to be 1.33. The “TNFα inhibition at the highest studied doses” value in data set [3] (setting [9]) is reported as 60–75%. For the same compound, the “Equipotent dose of prednisolone” value in data set [3] (equipotent to 40 mg AZD9567, 95% CI of 14–29 mg) was 20 mg. In addition, the “Estimated TNFα inhibition” value in data set [3] (prednisolone 20 mg, average over 24 hours following 5 consecutive daily doses) is recorded as 43%. The “Inhibition of cytokine release” value in data set [4] is recorded as “inhibited the release of the cytokines”. In data set [5], the “Unbound fraction, high limit, literature average” value is recorded as 53% and the “Unbound fraction, low limit, literature average” value is given as 9%.

Regarding `CC(C)[C@H](NC(=O)C(C)(F)F)[C@H](Oc1ccc2c(cnn2-c2ccc(=O)n(C)c2)c1)c1ccccc1` [AZD9567], the “Absorption rate constant ka0” value in data set [6] (absorption rate in the limit of zero dose) worked out at 38.2 h⁻¹. The “Covariate model (dose on F) s” value in data set [6] (decrease in relative bioavailability F per mg dose, F=1-s×Dose) turned out to be 0.00253 mg⁻¹. For the same compound, in data set [6] (dose-dependent absorption rate), the “Covariate model (dose on ka) α” value was 0.0592 mg⁻¹ and the “Covariate model (dose on ka) λ” value is 0.103. The “Decrease of relative bioavailability” value in data set [6] (for every additional 4 mg AZD9567 dosed) is recorded as ~ 1 % unit. Also, the half-life in data set [6] (human, plasma, oral) was 4.4 h. Further, the “Unbound clearance relative to prednisolone” value in data set [6] (implied by the low fraction unbound) is listed as “more than fivefold higher unbound clearance”. For the same compound, in data set [6] (total AZD9567), the “Intercompartment clearance Q” value came out at 0.500 L/h and the “Peripheral volume of distribution Vp” value stood at 392 L. Also, the “Clearance CL” value in data set [6] (total AZD9567, oral) came out at 3.70 L/h. In addition, the “Central volume of distribution Vc” value in data set [6] (total AZD9567, oral (apparent)) is reported as 26.8 L. For the same compound, the “Contribution of the first phase to AUC” value in data set [6] (two-compartment model) is given as 88%. The “Sigmoidicity parameter γ” value in data set [2] amounted to 1.40. In data set [2] (unbound IC50 4.87 nM vs 17.0 nM), the “Potency as inhibitor of TNFα release relative to prednisolone” value is recorded as ~ 3.5 fold. The “Average TNFα inhibition” value in data set [3] (AZD9567 40 mg, average over 24 hours following 5 consecutive daily doses) was 43%. Also, the “TNFα inhibition at the highest studied doses” value in data set [3] (setting [9]) is on record as 60–75%. Moreover, in data set [3] (equipotent to prednisolone 20 mg), the “Equipotent dose of AZD9567 (95% CI)” value is reported as 40 mg. Further, in data set [3] (in vivo), the “Doses required for equipotency relative to prednisolone” value is recorded as “roughly twofold higher doses”. The “Inhibition of cytokine release” value in data set [4] is recorded as “inhibited the release of the cytokines”. For the same compound, the Unbound fraction result in data set [7] is given as “^c Derived from the estimate of IC50 for total AZD9567 concentrations using an unbound fraction of 0.637%”.
